# Most compounds without a hit are left out; they make up all but 3.5% or so of the library.
# MrgX1 antag: human MrgX1 receptor antagonism, primary screen | MRGX1-HEK293 calcium flux, Fluo-4, BAM8-22 antagonism; hits give low values | B-score at 10 µM | 310,000 compounds, 1.3% hits | AID 588676;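 active = calcium-response B-score plate-corrected more than 3 library SD below zero, starting fluorescence within 5 deviations, no agonist response on first addition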;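 also: peak minus trough fluorescence over baseline after final BAM8-22 challenge near maximal dose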
# Target sequence (Q96LB2 whole entry, looked up): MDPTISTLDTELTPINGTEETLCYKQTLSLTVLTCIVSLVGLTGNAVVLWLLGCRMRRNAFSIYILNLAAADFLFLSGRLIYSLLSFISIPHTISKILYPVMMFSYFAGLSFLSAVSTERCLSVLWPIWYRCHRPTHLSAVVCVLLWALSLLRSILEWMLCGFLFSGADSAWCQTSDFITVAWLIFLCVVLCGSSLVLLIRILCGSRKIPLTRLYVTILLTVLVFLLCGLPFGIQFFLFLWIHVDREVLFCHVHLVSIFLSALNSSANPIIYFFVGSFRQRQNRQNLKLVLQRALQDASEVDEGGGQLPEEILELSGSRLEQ
# RGS4 block: inhibitors of human RGS4 | P49798 | HEK293 M3R/RGS4 inducible, Fluo-4 calcium flux; hits give high values; triggered by carbachol at its EC20 | B-score at 10 µM | 310,000 compounds, 0.45% hits;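 active = B-score, a plate-corrected calcium signal, over three deviations above library mean, with baseline fluorescence within five deviations of library mean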;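 also: RGS4 expression induced by doxycycline in cells with stable M3 receptor; B-score is computed from the integrated fluorescence ratio over baseline after carbachol; higher B-score means a larger calcium signal and so more RGS4 inhibition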
# Target sequence (P49798 whole entry, looked up): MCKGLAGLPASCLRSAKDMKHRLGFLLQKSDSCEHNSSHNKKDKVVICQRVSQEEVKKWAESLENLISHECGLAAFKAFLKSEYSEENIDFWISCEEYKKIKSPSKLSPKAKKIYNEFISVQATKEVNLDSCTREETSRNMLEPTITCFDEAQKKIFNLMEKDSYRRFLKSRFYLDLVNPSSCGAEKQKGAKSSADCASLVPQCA
# MrgX1 allo act: human MrgX1 positive allosteric modulation, primary screen. Q96LB2. MrgX1-HEK293, Fluo-4 calcium flux, FDSS; hits give high values. B-score at 10 µM. 310,000 compounds, 0.63% hits;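 active = plate-corrected calcium response at least 3 library SD above typical, normal starting fluorescence, not activating the receptor alone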;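 also: compound read alongside a low EC10 to EC30 dose of BAM8-22 agonist; peak minus trough fluorescence over baseline measured at the second addition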
# MrgX1 agonist: human MrgX1 receptor agonism, primary screen. MrgX1-HEK293 cells, Fluo-4 calcium fluorescence, agonist mode; hits give high values. Q96LB2. 310,000 compounds, 0.44% hits. AID 588627. B-score at 10 µM;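 active = calcium response B-score plate-corrected fluorescence ratio at least 3 library SD, with starting fluorescence B-score inside 5 SD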
#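 Assay system: stable human MrgX1 HEK293 cell line. Quantity: 15,000 cells per well. Schedule: cells plated overnight, dye loaded 0.5 h 37 °C, 0.5 h room temperature. Detection: Fluo-4 NW calcium-flux fluorescence, kinetic read. Read-out basis: peak-minus-minimum fluorescence over baseline, converted to B scores. Control set: positive and negative control wells on each plate.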
# RGS4 pot: potentiators or activators of RGS4 | HEK293 M3R/inducible RGS4, carbachol calcium flux Fluo4; hits give low values | 310,000 compounds, 0.92% hits | B-score at 10 µM;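 active = B-score of the integrated calcium signal more than 4 SD below the library mean, with starting fluorescence not abnormally high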;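 also: negative B-score means reduced calcium response which marks RGS4 activation or potentiation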
#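 System – HEK293 FlpIn-TREx cells, stable M3R, doxycycline-inducible RGS4 · Reagent – ECmax carbachol challenge · Times – compound preincubation 20 min at room temperature before agonist · Technique – Fluo4 fluorescence kinetic imaging of calcium · Measure – B score of integrated Fluo4 ratio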
# RGS4 block valid: RGS4 inhibitor validation; shares compounds with RGS4 block; HEK293 M3R/RGS4, carbachol calcium Fluo-4 fluorescence; carbachol added at its EC20; 0 = buffer wells, 100 = carbachol control; calcium response, % at 10 µM; 1,700 compounds, 65% hits;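 active = duplicate-averaged calcium response above the buffer-only control mean plus 5 SD of those controls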;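 also: integrated fluorescence ratio F max minus min over baseline F0; higher response in RGS4-induced cells means RGS4 inhibition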
# M3R Ca ctr: counter-screen for RGS4 inhibitors: effect in non-induced cells; activity (percent), % at 10 µM; shares compounds with RGS4 block; HEK293 M3R non-induced, carbachol calcium Fluo-4; submaximal (EC20) carbachol stimulus; buffer wells 0%, carbachol control wells 100%; 1,900 compounds, 20% hits; call rule not given here;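 also: RGS4 induction absent so cells express M3R without RGS4; higher means more calcium signal and flags a non-specific hit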
# RGS4 inh ctr2: second counter-screen for RGS4 inhibitors: non-induced cells without carbachol; shares compounds with RGS4 block; HEK293 M3R/RGS4 non-induced, Fluo-4 calcium, no carbachol; normalised: buffer wells 0%, carbachol wells 100%; calcium response (agonist-mode artifact), % at 10 µM; 1,900 compounds, 22% hits; AID 493001;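 active = duplicate-averaged calcium rise in uninduced cells above buffer wells' mean plus 5 SD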
# An asterisk follows results filed as active; i = inactive; · = not tested or not shown.
SMILES,MrgX1 antag,RGS4 block,MrgX1 allo act,MrgX1 agonist,RGS4 pot,RGS4 block valid,M3R Ca ctr,RGS4 inh ctr2
CSc1nc(-c2ccccc2)nn1C(=O)c1ccco1,i,i,i,i,i,i,i,i
CCCCNc1c(C(=O)OCC)c(C)nc2c1cnn2CC,i,10*,i,i,i,7.5%*,28%*,i
O=C(CN1C(=O)NC2(CCCC2)C1=O)Nc1nc(-c2ccccc2)cs1,i,i,i,i,i,·,·,·
Cc1ccc(N/C(N)=N/c2nc3c(c(=O)[nH]2)CCCC3)c(C)c1,i,i,i,i,i,·,·,·
COc1ccc(S(=O)(=O)N2CCN(c3ccc4nnc(-c5ccc(F)cc5)n4n3)CC2)cc1,i,i,i,i,i,·,32%*,i
COC(=O)C1CCN(Cc2cc(=O)oc3cc(OC)ccc23)CC1,i,4.8*,i,i,i,21%*,i,i
CCNc1ccc(S(=O)(=O)N(C)C)cc1NCC(=O)Nc1ccccc1Cl,i,i,i,i,i,·,·,·
COC(=O)c1ccc(OC)c(CSc2nnc(COc3ccccc3)o2)c1,i,i,i,i,i,·,·,·
Cc1ccc(NC(=S)NCC(C)CSc2ccc(Cl)cc2)cc1 (configuration not stated),i,i,i,i,i,·,·,·
CC(C)CNC(=S)NNC(=O)c1csc2c1CCC(C)C2 (configuration not stated),i,i,i,i,i,·,·,·
CN1CCN(C2=C(Cl)C(=O)N(c3ccc(Cl)cc3)C2=O)CC1,i,i,i,i,i,·,·,·
CC(=O)c1ccc(N2CCC(c3cc(-c4ccc(Cl)cc4)n[nH]3)CC2)c([N+](=O)[O-])c1,i,i,i,i,i,·,·,·
O=C(CC1Nc2cccc3cccc(c23)NC1=O)Nc1ccc(F)cc1 (configuration not stated),i,5.3*,i,i,i,34%*,i,i
CCOc1ncccc1C(=O)N(CC)CC(=O)NCc1ccc(Cl)cc1,i,i,i,i,i,·,·,·
O=C(Nc1ccc2c(c1)OCCO2)c1ccccc1F,i,i,i,i,i,·,·,·
CC(=O)Nc1cccc(C(=O)/C=C/c2ccc(Br)cc2)c1,i,7.2*,i,i,i,i,i,i
CCOC(=O)C1=C(C)N=c2s/c(=C\c3ccncc3)c(=O)n2C1c1ccc2c(c1)OCO2 (configuration not stated),i,4.7*,i,i,i,16%*,44%*,16%*
Cc1ccc(C)c(N(Cc2cc3ccc(C)cc3[nH]c2=O)C(=O)c2ccco2)c1,i,i,i,i,i,i,i,i
Cc1sc(C(C2C(=O)CC(C)(C)CC2=O)C2C(=O)CC(C)(C)CC2=O)cc1[N+](=O)[O-],i,24*,i,i,i,90%*,50%*,62%*
CCOC(=O)c1c(-c2ccc(C)o2)csc1NC(=S)NC(=O)N(C)C,i,21*,i,i,i,i,i,i
CCOc1ccc(NC2c3ccccc3C(=O)N2Cc2ccco2)cc1 (configuration not stated),i,i,i,i,i,·,·,·
CCOC(=O)c1c(-c2ccc(OC)cc2)oc2cc(Br)c(O)cc12,i,i,i,i,i,·,·,·
COC(=O)c1cc(C)nc2c1C(=O)C(=O)C=C2N1CCOCC1,i,21*,i,i,i,34%*,i,i
CCS(=O)(=O)Nc1ccc(-c2nc3cccnc3s2)cc1,i,i,i,i,i,·,·,·
O=C(CNc1ccc2ccccc2c1)N/N=C/c1cc2ccccc2nc1Cl,i,i,i,i,i,·,i,i
SMILES,MrgX1 antag,RGS4 block,MrgX1 allo act,MrgX1 agonist,RGS4 pot,RGS4 block valid,M3R Ca ctr,RGS4 inh ctr2
Clc1ccc(-c2cc3ccccc3nc2N2CCCC2)cc1,i,i,i,i,i,·,·,·
O=C(CN1CCc2ccccc2C1)Nc1ccccc1F,i,i,i,i,i,·,·,·
O=C1C(Cl)=C(N2CCC(C(=O)O)CC2)C(=O)c2ccccc21,i,8.8*,15*,i,i,39%*,i,i
COc1cccc(CNC(=O)CSc2nc3ccc(C)cc3[nH]2)c1,i,i,i,i,i,·,·,·
Cc1cc(C)n(CC(O)Cn2c3ccc(Cl)cc3c3cc(Cl)ccc32)c(=O)n1 (configuration not stated),i,8*,i,i,i,25%*,i,i
CC1CCC(NC(=O)C2CC(=O)N(c3ccc(Cl)cc3)C2)CC1 (configuration not stated),i,i,i,i,i,·,·,·
Cc1sc2nc(-c3cccs3)oc(=O)c2c1C,i,i,i,i,i,·,·,·
COc1ccc(CCNc2ncnc3c2nnn3Cc2ccccc2)cc1OC,i,i,i,i,i,·,·,·
O=C(c1ccco1)N1CCN(c2ncnc3c(-c4ccccc4)nsc23)CC1,i,i,i,i,i,·,i,i
O=C(Nc1sc2c(c1C(=O)N1CCOCC1)CCCCC2)c1cccnc1,i,i,i,i,i,·,·,·
COc1cc(C2(c3ccc(O)c(OC)c3)C(=O)N(C)c3ccc(C)cc32)ccc1O,i,i,i,i,i,·,i,i
Cc1cccc(NC(=S)NNC(=O)c2csc3c2CCCC3)c1,i,6.2*,i,i,i,20%*,54%*,i
CCOc1cc(/C=N/NC(=O)c2cc(-c3cccc(OC)c3)nc3ccccc23)ccc1O,i,i,i,i,i,·,·,·
COc1ccc(OC)c(CN2CCN(Cc3cc(=O)oc4cc(O)ccc34)CC2)c1,i,i,i,i,i,·,·,·
N#C/C(=C\c1ccc([N+](=O)[O-])o1)C(=O)Nc1ccc(F)cc1,i,7*,i,i,i,20%*,i,i
CC(=O)/C=C1/C(=O)Nc2ccccc21,i,18*,i,i,i,34%*,44%*,26%*
